Source: the RNAGym collection of RNA variant scans (doi:10.1126/science.aae0568)
Fewer inactive variants are shown than the library holds.

B1: tRNA (parent)
chain: GUUCCGUUGGCGUAAUGGUAACGCGUCUCCCUCCUAAGGAGAAGACUGCGGGUUCGAGUCCCGUACGGAACG

Variants of: B1
Assay: yeast fitness relative to wild type (ratio to wild type); higher = fitter; tRNA-Arg(CCU), competitive growth, 37 C, YPD
Summary of the method: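 Start and end populations of a pooled competition were compared by 100-nucleotide paired-end sequencing of gene amplicons. The Saccharomyces cerevisiae strains carried tRNA-Arg(CCU) gene variants at the native genomic locus, synthesised with a 3% per-site mutation rate at 69 sites, and competed in YPD at 37°C for 24 hours in six parallel replicates. Darwinian fitness relative to wild type was based on the change in genotype frequencies. Genotypes required ≥ 100 starting reads, and estimates < 0.5 were set to 0.5.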

Row | Variant | yeast fitness
1 | U28A C33U C55G A70U | ≤ 0.5
2 | U2A A65G | 0.938
3 | A36U A42C | 0.595
4 | A15G U19C A37U | 0.622
5 | C5U U13G A57C | 0.755
6 | U28G G67A | 0.69
7 | G17A A42U C55U C62A | ≤ 0.5
8 | C5G G23C C31U A37C | ≤ 0.5
9 | C4U G12C U28G U32C C62G | ≤ 0.5
10 | U28C C29G C49U | ≤ 0.5
11 | G18C C27G U28C U47C U59A A65G | 0.61
12 | U2G G18A A21G G25A G51C | ≤ 0.5
13 | C4G U7A C22U C66A | ≤ 0.5
14 | U7C G23A G56C G68A | ≤ 0.5
15 | C4U U16C A42C | 0.579
16 | C4G U8A G12A C22U G48A A69C | 0.522
17 | A14U G18C U35G C49A C60G G68A | ≤ 0.5
18 | U8A G18C A36U C66U | 0.505
19 | A21C A45U G52A | 0.503
20 | U2A U8A G9A U13A C24A A45C | ≤ 0.5
21 | U7A U16C C29U C31A C66G G67U | ≤ 0.5
22 | C29U C61G A65U | ≤ 0.5
23 | C24G C61G G68A | ≤ 0.5
24 | C5G C31U C49G C66U | ≤ 0.5

Row | Variant | yeast fitness
25 | U2G C31U G48C C62A | ≤ 0.5
26 | G10A C46U | 0.812
27 | A20C G23C C27A | 0.574
28 | U7A A14C A20G | ≤ 0.5
29 | U3A G25A C49G A65G A69U | ≤ 0.5
30 | U35A A42G | 0.681
31 | A20G G25C G51C | 0.658
32 | G18A A37C | 0.727
33 | C24U U32G A69C A70U | ≤ 0.5
34 | U19C A20G G67A | 0.76
35 | C5G C27G C29U C31U A45G C49A C66U | ≤ 0.5
36 | C4G U47A G68A | ≤ 0.5
37 | C24U C66U A69C | 0.568
38 | C4G G12A | 0.781
39 | U3A C4U C29G | ≤ 0.5
40 | G25A A43U G56A | 0.718
41 | C4G U8C C24G A42C G67A | 0.558
42 | A14G G48A G68A | ≤ 0.5
43 | A21G C31G A70G | 0.787
44 | U3C C5U C22U A40U A43U | ≤ 0.5
45 | C5U G39A A69C | 0.647
46 | C4G A36U G58A | ≤ 0.5
47 | U2C A15U U16C G23C | ≤ 0.5
48 | C5U C34G A45U | 0.534

Row | Variant | yeast fitness
49 | G6A C27G A36U C46U G67A | ≤ 0.5
50 | G50C U53C U54A | ≤ 0.5
51 | U26A C49U A65C | 0.742
52 | C5U C11A G44C | ≤ 0.5
53 | C29A A37G A57G G67C A69U | ≤ 0.5
54 | C34U U53C C55U | ≤ 0.5
55 | G6C G41C C49G | 0.544
56 | U13A U19C C24G G25A G39C A40C G51C | ≤ 0.5
57 | G6A A20U C62G C66G | ≤ 0.5
58 | C4G G9C C22A | ≤ 0.5
59 | C34G G48A A70U | 0.584
60 | G10C C22U A65C | ≤ 0.5
61 | G10A G18A C27G A37G G38A | ≤ 0.5
62 | C4G U7G G12C A20U U32A | ≤ 0.5
63 | A14C U19C A20G G58A | ≤ 0.5
64 | U26C A70U | 0.926
65 | U16G A57G C66U A69U | ≤ 0.5
66 | A20C G23C C27A U64A | ≤ 0.5
67 | C31G C33G C34U G68A | 0.603
68 | A43C C46U G63C C66U | 0.581
69 | A14U C30G C62G | 0.573
70 | G50U A69U | 1.02
71 | C11G U13G A21G A65G | ≤ 0.5
72 | U47G G63A | 0.561

Row | Variant | yeast fitness
73 | A37U C46G C55A U59C C61A C62U | 0.524
74 | G6A A21G A37C A57C | ≤ 0.5
75 | U7A G10A C33A A36C G50U | ≤ 0.5
76 | A20G U54G | 0.524
77 | G12C C66G | 0.657
78 | C46A G52A G58C | 0.742
79 | U16A U26A | 0.974
80 | U2C G67A | 0.911
81 | C11U U13A A20C C22G | ≤ 0.5
82 | G6C U7G C24U C27A C60U | ≤ 0.5
83 | C27A C30U A57C C62U | ≤ 0.5
84 | U13A C24A C61A A69U | 0.505
85 | C33U G50C A57C | 0.623
86 | C24U A37C A40G U54A | ≤ 0.5
87 | C24U C29U C31G | 0.806
88 | U3A A42G C66U | 0.595
89 | U16G C24U C49G G63C | ≤ 0.5
90 | A14C U16C A40U G51C A69C | 0.639
91 | A40G U54C | 0.955
92 | A36G C49U G58C | 0.655
93 | U7C C22G C24A G25C | ≤ 0.5
94 | G6C A45C C55U A69C | ≤ 0.5
95 | C22A C24A U26C C49U U64A | ≤ 0.5
96 | C11U A65U | 0.923

Row | Variant | yeast fitness
97 | C4A C5A C22A U28G C33G A57G G67C | ≤ 0.5
98 | G58A U59C | 0.971
99 | A15C C46U C49U G50A | ≤ 0.5
100 | C24G C30A A69C | 0.547
101 | C5U C61U | 0.971
102 | U2G C5A U19A C30G A43C A69C | 0.537
103 | G9A C31U | 0.982
104 | G9A A36U | 0.677
105 | C29A G68C | 0.621
106 | A14G G17C C55A | ≤ 0.5
107 | C46A G56A A70G | 1.01
108 | C4G G10A C30G A43G | 0.659
109 | U16G A57G C62G | ≤ 0.5
110 | C5U U16C A40G A43G G67C | ≤ 0.5
111 | C5G G17A C34A G39C A40C G56C C61G C62G G68C | ≤ 0.5
112 | U2G G9C G12A A20G A42C C46G C49U A69C | ≤ 0.5
113 | A15C A36C G38C C55U C66U | ≤ 0.5
114 | C5A A36C C46G | 0.532
115 | U7A G25A A65U | 0.765
116 | U3A G18A A45G A57C | ≤ 0.5
117 | A21G A45U A69U | 1.07
118 | G18C C27U G38A G39C | 0.521
119 | G6A A14U A21U G25C C60U C61A C62G | ≤ 0.5
120 | C11G A36U U54A U64C A69U | ≤ 0.5

Row | Variant | yeast fitness
121 | U13A C22G U32C A42C G48C C55G | ≤ 0.5
122 | A15U U28A C33G A65G | ≤ 0.5
123 | A20G U35A U54G | ≤ 0.5
124 | U2A C11U A14U U19G | ≤ 0.5
125 | A20G C22A C34G C46U G63A | ≤ 0.5
126 | U7C U16A | 0.812
127 | A14G U32C | 0.931
128 | A21C C24U A37C G39A C49G | ≤ 0.5
129 | C4A C55U A57U U64G | ≤ 0.5
130 | C46A U64C | 0.986
131 | G6C C11A C34G C66A | ≤ 0.5
132 | G17A C27G G67A | 0.573
133 | U16A G18A C31U C66U | ≤ 0.5
134 | C11A U32A C34A A65C | ≤ 0.5
135 | G6A A15C C29A C66U | ≤ 0.5
136 | C22A C33A C60A | 0.642
137 | C49G G56A A65C | 0.543
138 | U16C C30G C61U G68A | ≤ 0.5
139 | A21U G58A | 0.721
140 | U26G U59G | 0.704
141 | C24G C30G | 0.53
142 | C27G U32A G41A | 0.671
143 | C33U U53A G58C | ≤ 0.5
144 | U28A A43U U53A | ≤ 0.5

Row | Variant | yeast fitness
145 | C22U C24G A36C A70C | ≤ 0.5
146 | G38C C55G A69C | 0.579
147 | U2G G9C A36U A45C | ≤ 0.5
148 | U28A C29G C33U C34G A42U U59C | ≤ 0.5
149 | G6C C22U C24G C27U C29A C30U C31G | ≤ 0.5
150 | A14G A20G U47A G58C | ≤ 0.5
151 | A40G U47A | 0.848
152 | A14G C46A A57G | 0.743
153 | C27U C31G A43C C49G G52C U59G | ≤ 0.5
154 | C4G C49A G56C C61U | 0.609
155 | U8G C29G G38C G44A | 0.803
156 | G17U A45U C55U A70C | ≤ 0.5
157 | U3A G9C A65C | ≤ 0.5
158 | C4U A45G G51A G67A | ≤ 0.5
159 | C33A U35A U64C G68C | ≤ 0.5
160 | A20C C30A A57U | ≤ 0.5
161 | G6A C62U A65C | 0.763
162 | C33A G50A A69U A70C | ≤ 0.5
163 | U28C C66G | 0.72
164 | C4U C30A G67C | 0.731
165 | A37U C55U | 0.594
166 | C22A C31G U35A | 0.558
167 | C5A G17C | 0.652
